Assay [1] concerns the target T1, Muscarinic acetylcholine receptor M2 (Rattus norvegicus, UniProt P10980).
T1 sequence (P10980 whole entry): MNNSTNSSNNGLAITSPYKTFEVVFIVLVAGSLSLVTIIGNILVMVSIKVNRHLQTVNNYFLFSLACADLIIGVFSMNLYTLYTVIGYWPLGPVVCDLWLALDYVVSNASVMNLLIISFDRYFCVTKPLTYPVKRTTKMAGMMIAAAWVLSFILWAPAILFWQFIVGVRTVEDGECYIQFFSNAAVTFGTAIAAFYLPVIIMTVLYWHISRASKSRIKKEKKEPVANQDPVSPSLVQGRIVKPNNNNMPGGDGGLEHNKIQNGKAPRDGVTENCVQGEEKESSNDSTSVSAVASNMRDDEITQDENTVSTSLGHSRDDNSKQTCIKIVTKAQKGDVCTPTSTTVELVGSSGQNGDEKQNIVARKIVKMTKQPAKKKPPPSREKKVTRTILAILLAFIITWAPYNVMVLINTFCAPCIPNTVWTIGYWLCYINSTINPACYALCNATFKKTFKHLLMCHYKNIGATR
Kind of assay: The compound was tested in vitro for binding activity against M2 muscarinic receptor in homogenates of the brainstem of rat using [3H]quinuclidinyl benzilate (QNB) as radioligand. It is filed as tissue-based, Brain. The method in brief:
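Competition binding on rat brainstem homogenate with [3H]-QNB in 50 mM Tris buffer (pH 7.4) for 90 min at 25 °C. Separation is by rapid GF-B filtration with scintillation counting. 2 μM atropine defines non-specific binding. DMSO stays under 0.1%. Ki is taken from IC50 via Cheng–Prusoff using radioligand concentration and Kd.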

Assay [2] addresses T2, Muscarinic acetylcholine receptor M1 (Rattus norvegicus, UniProt P08482).
T2 sequence (P08482 whole entry): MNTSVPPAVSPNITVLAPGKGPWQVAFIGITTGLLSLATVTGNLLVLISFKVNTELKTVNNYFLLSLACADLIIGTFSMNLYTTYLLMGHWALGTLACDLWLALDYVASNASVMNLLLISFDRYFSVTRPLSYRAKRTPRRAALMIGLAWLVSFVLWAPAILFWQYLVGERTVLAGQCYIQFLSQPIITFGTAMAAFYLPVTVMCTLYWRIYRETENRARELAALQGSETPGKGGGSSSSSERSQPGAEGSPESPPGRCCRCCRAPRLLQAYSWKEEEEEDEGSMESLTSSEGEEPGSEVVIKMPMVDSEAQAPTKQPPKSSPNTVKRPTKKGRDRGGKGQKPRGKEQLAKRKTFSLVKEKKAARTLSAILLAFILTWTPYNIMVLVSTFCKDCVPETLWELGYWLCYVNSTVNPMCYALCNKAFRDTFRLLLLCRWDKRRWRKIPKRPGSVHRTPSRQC
Kind of assay: The compound was tested in vitro for binding activity against M1 muscarinic receptor in homogenates of the cerebral cortex of rat using [3H]pirenzepine as radioligand. It is filed as tissue-based. In a few lines: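 Rat cerebral cortex homogenate with [3H]-pirenzepine in 50 mM Tris buffer pH 7.4, 25 °C for 90 min. Bound ligand is separated by rapid GF-B filtration and counted by liquid scintillation. Non-specific binding is defined with 2 μM atropine. Compounds in DMSO, below 0.1% final. Ki = IC50/(1 + L/Kd) by Cheng–Prusoff.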

The values that follow come from ChEMBL document CHEMBL1134963, “Synthesis and muscarinic M(2) subtype antagonistic activity of enantiomeric pairs of 3-demethylhimbacine (3-norhimbacine) and its C(4)-epimer” (Bioorg Med Chem Lett, 2002).

In general, Ki refers to the dissociation constant of the complex between target and ligand, obtained from inhibition or displacement. Higher therefore signals lower affinity. In the case of `C[C@H]1CCC[C@H](/C=C/[C@H]2[C@H]3COC(=O)[C@H]3C[C@H]3CCCC[C@@H]32)N1C` (stereo in doubt), the Ki in assay [1] is 794 nM; in assay [2] it was 1000 nM.

Take `C[C@H]1CCC[C@H](/C=C/[C@@H]2[C@H]3COC(=O)[C@H]3C[C@H]3CCCC[C@@H]32)N1C` (stereo in doubt): the “-Log Ki” value in assay [1] is given as 6.4. Further, the Ki in assay [2] is 501 nM.

As for `C[C@H]1CCC[C@H](/C=C/[C@H]2[C@H]3COC(=O)[C@H]3C[C@H]3CCCC[C@@H]32)N1C` (stereo in doubt; 2), the inhibition constant (Ki) in assay [1] is 7.94 nM; in assay [2], 39.8 nM.

As for `C[C@H]1CCC[C@H](/C=C/[C@@H]2[C@H]3COC(=O)[C@H]3C[C@H]3CCCC[C@@H]32)N1C` (stereo in doubt; 3), the inhibition constant Ki was 398 nM in assay [1] and 631 nM in assay [2].

As for `C[C@@H]1OC(=O)[C@H]2C[C@H]3CCCC[C@@H]3[C@@H](/C=C/[C@H]3CCC[C@H](C)N3C)[C@@H]12` [HIMBACINE], the Ki was 12.6 nM in assay [1] and 79.4 nM in assay [2].
